Source: ChEMBL document CHEMBL4342468, “Evolution of a 4-Benzyloxy-benzylamino Chemotype to Provide Efficacious, Potent, and Isoform Selective PPARα Agonists as Leads for Retinal Disorders” (J Med Chem, 2020)

How the values were obtained:
Rattus norvegicus [1] = assay: Protection against STZ-induced diabetic retinopathy Brown Norway rat model assessed as reduction in vascular leakage by measuring retinal vascular permeability at 23 mg/kg, ip administered daily for 4 weeks starting at 2 weeks post STZ challenge measured per mg of total retinal protein by Evan blue dye based assay (reference value: 0.090 +/- 0.015 microg); format: functional
Outline: (§1)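 Male Brown Norway rats aged 8 weeks (legend: 7–8 weeks) made diabetic with STZ 55 mg/kg i.p.; blood glucose >350 mg/dl at day 3. Starting 2 weeks after STZ, daily i.p. compound or same-volume vehicle for 4 weeks. Under ketamine/xylazine, Evans blue 30 mg/ml at 1 µl/g given i.v. via femoral vein and circulated 2 h. Perfusion with 1% paraformaldehyde in citrate buffer, pH 4.2, at 37°C. Retina extracted in formamide 18 h at 70°C, ultracentrifuged, A620 read. Dye amount from a standard curve, normalized to total protein. Groups compared by Student's t-test, mean ± SD.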

[2] = Toxicity in STZ-induced diabetic retinopathy Brown Norway rat model assessed as liver weight at 23 mg/kg, ip administered daily for 4 weeks starting at 2 weeks post STZ challenge relative to body weight (reference value: 4.36 +/- 0.37%); format: organism-based; conditions: in vivo
[3] = target: T1, Peroxisome proliferator-activated receptor alpha (Homo sapiens) (UniProt Q07869); assay: Agonist activity at human PPARalpha expressed in nonhuman mammalian cells assessed as maximal increase in receptor transcriptional activity incubated for 22 to 24 hrs by luciferase reporter gene assay relative to GW590735; format: cell-based
T1 sequence (whole entry): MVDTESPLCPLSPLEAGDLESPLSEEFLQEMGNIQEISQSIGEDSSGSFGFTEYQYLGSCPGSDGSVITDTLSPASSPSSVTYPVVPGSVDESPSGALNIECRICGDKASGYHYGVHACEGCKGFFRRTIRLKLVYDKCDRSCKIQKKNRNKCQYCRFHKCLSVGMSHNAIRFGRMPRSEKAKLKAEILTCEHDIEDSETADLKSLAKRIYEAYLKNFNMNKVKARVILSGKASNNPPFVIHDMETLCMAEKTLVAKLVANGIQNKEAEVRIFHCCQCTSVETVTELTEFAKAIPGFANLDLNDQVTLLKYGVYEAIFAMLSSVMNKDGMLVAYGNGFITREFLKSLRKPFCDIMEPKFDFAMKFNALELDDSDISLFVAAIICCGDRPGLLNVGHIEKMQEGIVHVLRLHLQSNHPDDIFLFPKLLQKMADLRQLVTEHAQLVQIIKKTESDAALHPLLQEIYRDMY

[4] = target: T2, Peroxisome proliferator-activated receptor alpha (Homo sapiens, UniProt Q07869)
T2 sequence (Q07869 whole entry): T1 sequence (whole entry)

[5] = target: T3, Peroxisome proliferator-activated receptor gamma (Homo sapiens, UniProt P37231); assay: Agonist activity at human PPARgamma expressed in nonhuman mammalian cells assessed as increase in receptor transcriptional activity incubated for 22 to 24 hrs by luciferase reporter gene assay; format: cell-based
T3 sequence (P37231 whole entry): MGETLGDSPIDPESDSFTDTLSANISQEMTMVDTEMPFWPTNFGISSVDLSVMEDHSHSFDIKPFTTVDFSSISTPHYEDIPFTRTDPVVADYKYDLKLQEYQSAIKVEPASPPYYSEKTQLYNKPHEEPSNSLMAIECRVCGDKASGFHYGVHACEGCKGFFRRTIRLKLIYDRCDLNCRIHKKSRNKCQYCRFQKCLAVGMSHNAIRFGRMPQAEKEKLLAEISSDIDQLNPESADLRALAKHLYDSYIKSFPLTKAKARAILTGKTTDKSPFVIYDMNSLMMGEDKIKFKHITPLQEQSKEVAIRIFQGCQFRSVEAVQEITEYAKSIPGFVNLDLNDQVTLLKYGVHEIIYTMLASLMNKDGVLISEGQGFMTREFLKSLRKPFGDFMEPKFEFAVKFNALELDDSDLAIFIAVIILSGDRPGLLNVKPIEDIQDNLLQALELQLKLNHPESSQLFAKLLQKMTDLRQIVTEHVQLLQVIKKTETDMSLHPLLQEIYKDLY
Outline: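 Reporter cells (nonhuman mammalian, engineered PPAR receptor with luciferase linked to response promoter) pre-incubated 4–6 h at 37 °C, 5% CO2 in medium with 10% charcoal-stripped FBS. Medium replaced with compound-containing screening medium, 22–24 h at 37 °C, then luciferase detection reagent, luminescence read. Multi-point dose-response for EC50; mean ± SEM of at least two separate experiments in triplicate.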

[6] = target: T4, Peroxisome proliferator-activated receptor delta (Homo sapiens, UniProt Q03181); assay: Agonist activity at human PPARdelta expressed in nonhuman mammalian cells assessed as increase in receptor transcriptional activity incubated for 22 to 24 hrs by luciferase reporter gene assay; format: cell-based
T4 sequence (Q03181 whole entry): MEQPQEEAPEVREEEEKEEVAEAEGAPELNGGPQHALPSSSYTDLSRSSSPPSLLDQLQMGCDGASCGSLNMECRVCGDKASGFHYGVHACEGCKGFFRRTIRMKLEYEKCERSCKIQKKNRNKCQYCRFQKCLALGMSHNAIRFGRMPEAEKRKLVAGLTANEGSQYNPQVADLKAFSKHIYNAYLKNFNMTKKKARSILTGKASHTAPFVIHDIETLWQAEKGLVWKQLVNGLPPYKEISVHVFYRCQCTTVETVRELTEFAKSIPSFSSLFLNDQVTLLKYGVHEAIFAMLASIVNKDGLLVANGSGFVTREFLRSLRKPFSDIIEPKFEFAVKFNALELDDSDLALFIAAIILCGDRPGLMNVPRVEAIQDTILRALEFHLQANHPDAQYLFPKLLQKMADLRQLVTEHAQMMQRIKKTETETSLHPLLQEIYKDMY

Homo sapiens [7] = organism: Homo sapiens; assay: Selectivity index, ratio of EC50 for human PPARgamma expressed in nonhuman mammalian cells to EC50 for human PPARalpha expressed in nonhuman mammalian cells measured after 22 to 24 hrs by luciferase reporter gene assay; format: cell-based
Outline: (§2)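 Reporter cells (non-human mammalian) expressing human PPARα, γ or δ linked to a luciferase reporter were pre-incubated 4–6 h at 37 °C, 5% CO2 in medium with 10% charcoal-stripped FBS. SI = EC50(PPARγ or δ)/EC50(PPARα).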

Homo sapiens [8] = organism: Homo sapiens; assay: Selectivity index, ratio of EC50 for human PPARdelta expressed in nonhuman mammalian cells to EC50 for human PPARalpha expressed in nonhuman mammalian cells measured after 22 to 24 hrs by luciferase reporter gene assay; format: cell-based; outline: as §2
[9] = Half life in Sprague Dawley rat pooled liver microsomes preincubated for 5 mins prior to addition of NADPH-regenerating system and measured up to 60 mins by HPLC-MS/MS analysis; format: ADME, Microsome; conditions: 1 h
[10] = Half life in human pooled liver microsomes preincubated for 5 mins prior to addition of NADPH-regenerating system and measured up to 60 mins by HPLC-MS/MS analysis; format: ADME, Microsome; conditions: 1 h
[11] = target: Voltage-gated inwardly rectifying potassium channel KCNH2 (Homo sapiens, UniProt Q12809); assay: Inhibition of human ERG stably expressed in CHOK1 cells assessed as tail current amplitude at 0.1 to 10 uM incubated for 5 mins measured after deploarization to +20 mV for 2s followed by 1s pulse to -40 mV with holding potential of -80 mV by Qpatch clamp assay; format: cell-based
Chain of Voltage-gated inwardly rectifying potassium channel KCNH2 (Q12809 whole entry): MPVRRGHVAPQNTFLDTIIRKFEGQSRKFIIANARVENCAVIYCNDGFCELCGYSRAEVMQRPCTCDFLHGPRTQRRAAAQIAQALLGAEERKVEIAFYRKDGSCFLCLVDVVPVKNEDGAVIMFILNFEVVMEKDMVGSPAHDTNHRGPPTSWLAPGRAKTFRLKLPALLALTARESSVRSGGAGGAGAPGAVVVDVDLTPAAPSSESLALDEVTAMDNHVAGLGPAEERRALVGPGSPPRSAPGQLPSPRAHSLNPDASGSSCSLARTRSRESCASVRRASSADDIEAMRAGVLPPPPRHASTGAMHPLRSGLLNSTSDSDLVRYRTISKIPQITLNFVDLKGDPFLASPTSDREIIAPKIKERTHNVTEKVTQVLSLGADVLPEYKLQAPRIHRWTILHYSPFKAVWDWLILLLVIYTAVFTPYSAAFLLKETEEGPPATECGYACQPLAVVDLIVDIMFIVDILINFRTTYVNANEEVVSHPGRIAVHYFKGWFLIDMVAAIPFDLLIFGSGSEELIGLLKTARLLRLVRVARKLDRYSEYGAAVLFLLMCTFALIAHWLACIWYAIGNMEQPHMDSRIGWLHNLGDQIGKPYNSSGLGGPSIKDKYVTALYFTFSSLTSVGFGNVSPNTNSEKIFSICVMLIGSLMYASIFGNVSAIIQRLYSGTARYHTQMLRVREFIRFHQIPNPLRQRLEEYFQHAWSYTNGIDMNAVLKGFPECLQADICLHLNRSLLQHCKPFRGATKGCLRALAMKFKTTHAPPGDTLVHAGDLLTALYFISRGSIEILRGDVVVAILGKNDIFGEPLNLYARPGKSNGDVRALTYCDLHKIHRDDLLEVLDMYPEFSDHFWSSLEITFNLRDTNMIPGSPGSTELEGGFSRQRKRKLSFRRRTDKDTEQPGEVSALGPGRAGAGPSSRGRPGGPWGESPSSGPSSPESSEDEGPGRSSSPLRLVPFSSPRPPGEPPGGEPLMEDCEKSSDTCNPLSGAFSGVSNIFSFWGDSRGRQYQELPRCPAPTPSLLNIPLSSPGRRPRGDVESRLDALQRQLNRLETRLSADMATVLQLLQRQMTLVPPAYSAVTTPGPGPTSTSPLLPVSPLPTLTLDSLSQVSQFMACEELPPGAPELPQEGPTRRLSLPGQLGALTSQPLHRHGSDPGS
Outline: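 Whole-cell automated patch clamp at room temperature. CHO-K1 cells were detached with trypsin and held in serum-free medium. Intracellular solution was KCl/EGTA/MgATP/HEPES at pH 7.2; extracellular solution was NaCl/KCl/CaCl2/glucose/HEPES at pH 7.4, applied first for 5 min. Compound given at 0.1, 1 and 10 μM in rising order, 5 min each, on the same cell. Percent inhibition taken from tail current before and after compound. E-4031 reference. Run in duplicate.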

661W = assay: Cytotoxicity against mouse 661W cells assessed as cell death at 200 uM incubated for overnight by colorimetric enzyme coupled LDH assay; format: cell-based
Rattus norvegicus [12] = assay: Protection against STZ-induced diabetic retinopathy Brown Norway rat model assessed as reduction in vascular leakage by measuring retinal vascular permeability at 25 mg/kg, ip administered daily for 4 weeks starting at 2 weeks post STZ challenge measured per mg of total retinal protein by Evan blue dye based assay (reference value: 0.090 +/- 0.015 microg); format: functional; outline: as §1
[13] = Toxicity in STZ-induced diabetic retinopathy Brown Norway rat model assessed as liver weight at 25 mg/kg, ip administered daily for 4 weeks starting at 2 weeks post STZ challenge relative to body weight (reference value: 4.36 +/- 0.37%); format: organism-based; conditions: in vivo
[14] = Toxicity in STZ-induced diabetic retinopathy Brown Norway rat model at 25 mg/kg, ip administered for 1 month starting at 2 weeks post STZ challenge; format: organism-based; conditions: in vivo, 336 h
hERG (KCNH2) = hERG (KCNH2) (Homo sapiens, UniProt Q12809); assay: Inhibition of human ERG stably expressed in CHOK1 cells assessed as tail current amplitude at 10 uM incubated for 5 mins measured after deploarization to +20 mV for 2s followed by 1s pulse to -40 mV with holding potential of -80 mV by Qpatch clamp assay relative to control; format: cell-based; conditions: CHO-K1 cells stably expressing human ERG
Chain of hERG (KCNH2) (Q12809 whole entry): as above
Outline: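 Whole-cell automated patch clamp at room temperature on CHO-K1 cells stably carrying human hERG cDNA. Holding potential -80 mV; tail current evoked by 2 s step to +20 mV then 1 s to -40 mV.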

[15] = target: T2, Peroxisome proliferator-activated receptor alpha; assay: Binding affinity to PPARalpha in human MIO-M1 cells assessed as increase in thermal stability preincubated for 3 hrs followed by exposure to 45.5 degree C for 10 mins by CETSA; format: cell-based
Outline: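 Human retinal Müller glial MIO-M1 cells grown in DMEM with 10% FBS. They were then heated at Tagg(75) for 10 min. Lysis used cold PBS with 0.1% Triton X-100 and protease inhibitors, and unstable protein was removed by centrifugation. Soluble PPARα was quantified by anti-PPARα immunoblot, normalized to loading control, and EC50 fitted. Single experiment, duplicate.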

[16] = target: T1, Peroxisome proliferator-activated receptor alpha (Homo sapiens); assay: Binding affinity to His tagged PPARalpha LBD (unknown origin) expressed in Escherichia coli Rosetta (DE3) assessed as change in entropy at 25 degree C by isothermal titration calorimetry
[17] = target: T1, Peroxisome proliferator-activated receptor alpha (Homo sapiens); assay: Binding affinity to His-tagged PPARalpha LBD (unknown origin) expressed in Escherichia coli Rosetta (DE3) assessed as change in enthalpy at 25 degree C by isothermal titration calorimetry

| Compound | fold change (FC) [3] | EC50 [4] | EC50 [5] | EC50 [6] | further results |
| --- | --- | --- | --- | --- | --- |
| CC(C)(Oc1ccc(C(=O)c2ccc(Cl)cc2)cc1)C(=O)O [FENOFIBRIC ACID] |  |  |  |  | Activity (Rattus norvegicus [1]): 0.059 µg; Activity [2]: 5.79% |
| O=C(O)c1cccc(NCc2ccc(OCc3ccc(F)cc3)c(OCc3ccc(F)cc3)c2)c1 | 1.4 | 0.81 µM |  |  |  |
| O=C(O)c1cc(F)cc(NCc2ccc(OCc3ccc(F)cc3)cc2)c1 | 1.1 | 0.58 µM | > 100 µM | > 100 µM | Ratio EC50 (Homo sapiens [7]): > 170; Ratio EC50 (Homo sapiens [8]): > 170 |
| COc1ccc(COc2ccc(CNc3cccc(C(=O)O)c3)cc2)cc1 |  | 4.43 µM | > 100 µM | > 100 µM | t1/2 [9]: > 1 h; t1/2 [10]: > 1 h; inhibition (INH) [11]: Not Active; Activity (661W): Non-Toxic; Activity (Rattus norvegicus [12]): 0.062 µg; Activity [13]: 4.68%; Activity [14]: Non-Toxic; inhibition at 5 min, 10 µM (hERG (KCNH2)): 10%; EC50 [15]: 0.3 µM; -TdeltaS [16]: 5.71 kcal/mol |
| O=C(O)c1cc(Br)cc(NCc2ccc(OCc3ccc(F)cc3)cc2)c1 | 1.4 | 1.12 µM | > 100 µM | > 100 µM | Ratio EC50 (Homo sapiens [7]): > 100; Ratio EC50 (Homo sapiens [8]): > 100 |
| O=C(O)c1cccc(NCc2ccc(OCc3ccc(Br)cc3)cc2)c1 | 1.3 | 0.97 µM |  |  |  |
| Cc1nc(-c2ccc(C(F)(F)F)cc2)sc1C(=O)NCc1ccc(OC(C)(C)C(=O)O)cc1 | 1 |  |  |  | deltaH [17]: -14.1 kcal/mol; -TdeltaS [16]: 4.9 kcal/mol |
| O=C(O)c1cccc(NCc2ccc(OCc3cccc(F)c3)cc2)c1 | 1.2 | 1.18 µM |  |  |  |
| O=C(O)c1cc(F)cc(NCc2ccc(OCc3ccc(F)cc3)c(Cl)c2)c1 | 1.8 | 0.052 µM |  |  |  |
| O=C(O)c1cccc(NCc2ccc(OCc3ccc(F)cc3F)cc2)c1 | 1.2 | 0.54 µM | > 100 µM | > 100 µM | Ratio EC50 (Homo sapiens [7]): > 175; Ratio EC50 (Homo sapiens [8]): > 175 |
| O=C(O)c1cccc(NCc2ccc(OCc3ccc(C(F)(F)F)cc3)cc2)c1 | 0.9 | 0.96 µM |  |  |  |
| O=C(O)c1cccc(NCc2ccc(OCc3ccc(F)c(F)c3)cc2)c1 | 1.2 | 0.36 µM |  |  |  |
| Cc1cc(OCc2ccc(F)cc2)ccc1CNc1cccc(C(=O)O)c1 | 1.2 | 1.45 µM |  |  |  |
| O=C(O)c1cccc(NCc2ccc(OCc3ccc(F)cc3)cc2)c1 | 1.3 |  | > 100 µM | > 100 µM | deltaH [17]: -8.18 kcal/mol; -TdeltaS [16]: 0.98 kcal/mol |
| O=C(O)c1cc(NCc2ccc(OCc3ccc(F)cc3)cc2)ccc1F | 1.2 | 1.61 µM |  |  |  |
| O=C(O)c1cccc(NCc2ccc(OCc3ccc(Cl)cc3)cc2)c1 | 1.5 | 0.83 µM |  |  |  |
